Assay results as given in ChEMBL document CHEMBL1821594, “Synthesis and anticancer evaluation of novel 2-cyclopropylimidazo[2,1-b][1,3,4]-thiadiazole derivatives” (2011).

Columns and labels:
Type in all cases: functional
CCRF-CEM = experiment: Antitumor activity against human CCRF-CEM cells after 48 hrs by SRB assay
In short: (§1)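 Cells grown in RPMI 1640 with 5% FBS and 2 mM L-glutamine and seeded at 5000–40,000 cells/well according to doubling time. They were preincubated 24 h at 37 °C, 5% CO2, then exposed to DMSO-solubilized compound for 48 h. Adherent cells were fixed with cold TCA (10% final), suspension cells with 16% final. Stained with 0.4% SRB; absorbance at 515 nm. Percent growth calculated against time-zero and control plates.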

SK-MEL-5 = experiment: Antitumor activity against human SK-MEL-5 cells after 48 hrs by SRB assay; details: SK-MEL-5, 48 h; in short: as §1
UACC-62 = experiment: Antitumor activity against human UACC62 cells after 48 hrs by SRB assay; details: UACC-62, 48 h
In short: (§2)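 NCI-60 protocol. Cells were grown in RPMI 1640 with 5% FBS and 2 mM L-glutamine, plated at 5000–40,000 cells/well, and preincubated 24 h at 37 °C, 5% CO2. Time-zero plates were TCA-fixed. Compounds were in DMSO and incubated 48 h. Fixation used cold TCA (final 16% for suspension SR; final 10% for adherent lines 2-7). Plates were stained with 0.4% SRB in 1% acetic acid, solubilized in 10 mM Tris base, and read at 515 nm. Percent growth was calculated from Tz, C and Ti.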

OVCAR-3 = experiment: Antitumor activity against human OVCAR3 cells after 48 hrs by SRB assay; details: OVCAR-3, 48 h; in short: as §1
OVCAR-4 = experiment: Antitumor activity against human OVCAR4 cells after 48 hrs by SRB assay; details: OVCAR-4, 48 h; in short: as §1
ACHN = experiment: Antitumor activity against human ACHN cells after 48 hrs by SRB assay; in short: as §1
CAKI-1 = experiment: Antitumor activity against human Caki1 cells after 48 hrs by SRB assay; details: CAKI-1, 48 h; in short: as §1
RXF 393 = experiment: Antitumor activity against human RXF393 cells after 48 hrs by SRB assay; details: RXF 393, 48 h; in short: as §1
SN12C = experiment: Antitumor activity against human SN12C cells after 48 hrs by SRB assay; in short: as §1
PC-3 = experiment: Antitumor activity against human PC3 cells after 48 hrs by SRB assay; details: PC-3, 48 h; in short: as §1
MCF7 = experiment: Antitumor activity against human MCF7 cells after 48 hrs by SRB assay; details: MCF7, 48 h; in short: as §1
BT-549 = experiment: Antitumor activity against human BT549 cells after 48 hrs by SRB assay; details: BT-549, 48 h; in short: as §1
K562 = experiment: Antitumor activity against human K562 cells after 48 hrs by SRB assay; details: K562, 48 h; in short: as §1
MOLT-4 = experiment: Antitumor activity against human MOLT4 cells after 48 hrs by SRB assay; details: MOLT-4, 48 h; in short: as §1
RPMI-8226 = experiment: Antitumor activity against human RPMI8226 cells after 48 hrs by SRB assay; details: RPMI-8226, 48 h; in short: as §1
A549 = experiment: Antitumor activity against human A549 cells after 48 hrs by SRB assay; details: A549, 48 h; in short: as §1
EKVX = experiment: Antitumor activity against human EKVX cells after 48 hrs by SRB assay; in short: as §1
NCI-H23 = experiment: Antitumor activity against human NCI-H23 cells after 48 hrs by SRB assay; details: NCI-H23, 48 h; in short: as §1
NCI-H460 = experiment: Antitumor activity against human NCI-H460 cells after 48 hrs by SRB assay; details: NCI-H460, 48 h; in short: as §1
NCI-H522 = experiment: Antitumor activity against human NCI-H522 cells after 48 hrs by SRB assay; details: NCI-H522, 48 h; in short: as §1
HCT-15 = experiment: Antitumor activity against human HCT15 cells after 48 hrs by SRB assay; details: HCT-15, 48 h; in short: as §1
HT-29 = experiment: Antitumor activity against human HT-29 cells after 48 hrs by SRB assay; details: HT-29, 48 h; in short: as §1
SW-620 = experiment: Antitumor activity against human SW620 cells after 48 hrs by SRB assay; details: SW-620, 48 h; in short: as §2
SNB-19 = experiment: Antitumor activity against human SNB19 cells after 48 hrs by SRB assay; details: SNB-19, 48 h; in short: as §1
LOX IMVI = experiment: Antitumor activity against human LOXIMVI cells after 48 hrs by SRB assay; in short: as §1
Malme-3M = experiment: Antitumor activity against human MALME-3M cells after 48 hrs by SRB assay; in short: as §1
M14 = experiment: Antitumor activity against human M14 cells after 48 hrs by SRB assay; details: M14, 48 h; in short: as §1
MDA-MB-435 = experiment: Antitumor activity against human MDA-MB-435 cells after 48 hrs by SRB assay; details: MDA-MB-435, 48 h; in short: as §1
SK-MEL-28 = experiment: Antitumor activity against human SK-MEL-28 cells after 48 hrs by SRB assay; details: SK-MEL-28, 48 h; in short: as §1
[1] = read-out: LC50 (the source's name)

SMILES: Clc1ccc(-c2nc3sc(C4CC4)nn3c2Br)cc1
- GI50 (CCRF-CEM): 3.66 µM
- TGI (CCRF-CEM): > 100 µM
- CC50 (CCRF-CEM; [1]): > 100 µM
- GI50 (SK-MEL-5): 2.17 µM
- TGI (SK-MEL-5): > 100 µM
- CC50 (SK-MEL-5; [1]): > 100 µM
- GI50 (UACC-62): 4.36 µM
- TGI (UACC-62): > 100 µM
- CC50 (UACC-62; [1]): > 100 µM
- GI50 (OVCAR-3): 4.63 µM
- TGI (OVCAR-3): > 100 µM
- CC50 (OVCAR-3; [1]): > 100 µM
- GI50 (OVCAR-4): 12.7 µM
- TGI (OVCAR-4): 82.1 µM
- CC50 (OVCAR-4; [1]): > 100 µM
- GI50 (ACHN): 7.07 µM
- TGI (ACHN): > 100 µM
- CC50 (ACHN; [1]): > 100 µM
- GI50 (CAKI-1): 9.69 µM
- TGI (CAKI-1): > 100 µM
- CC50 (CAKI-1; [1]): > 100 µM
- GI50 (RXF 393): 2.93 µM
- TGI (RXF 393): 14.8 µM
- CC50 (RXF 393; [1]): > 100 µM
- GI50 (SN12C): 14.3 µM
- TGI (SN12C): > 100 µM
- CC50 (SN12C; [1]): > 100 µM
- GI50 (PC-3): 2.22 µM
- TGI (PC-3): > 100 µM
- CC50 (PC-3; [1]): > 100 µM
- GI50 (MCF7): 8.18 µM
- TGI (MCF7): > 100 µM
- CC50 (MCF7; [1]): > 100 µM
- GI50 (BT-549): 4.07 µM
- TGI (BT-549): > 100 µM
- CC50 (BT-549; [1]): > 100 µM
- GI50 (K562): 1.79 µM
- TGI (K562): > 100 µM
- CC50 (K562; [1]): > 100 µM
- GI50 (MOLT-4): 2.97 µM
- TGI (MOLT-4): > 100 µM
- CC50 (MOLT-4; [1]): > 100 µM
- GI50 (RPMI-8226): 3.22 µM
- TGI (RPMI-8226): > 100 µM
- CC50 (RPMI-8226; [1]): > 100 µM
- GI50 (A549): 7.42 µM
- TGI (A549): > 100 µM
- CC50 (A549; [1]): > 100 µM
- GI50 (EKVX): 5.22 µM
- TGI (EKVX): > 100 µM
- CC50 (EKVX; [1]): > 100 µM
- GI50 (NCI-H23): 5.1 µM
- TGI (NCI-H23): > 100 µM
- CC50 (NCI-H23; [1]): > 100 µM
- GI50 (NCI-H460): 5.25 µM
- TGI (NCI-H460): > 100 µM
- CC50 (NCI-H460; [1]): > 100 µM
- GI50 (NCI-H522): 5.31 µM
- TGI (NCI-H522): 55.4 µM
- CC50 (NCI-H522; [1]): > 100 µM
- GI50 (HCT-15): 2.02 µM
- TGI (HCT-15): > 100 µM
- CC50 (HCT-15; [1]): > 100 µM
- GI50 (HT-29): 6.12 µM
- TGI (HT-29): > 100 µM
- CC50 (HT-29; [1]): > 100 µM
- GI50 (SW-620): 6.88 µM
- TGI (SW-620): > 100 µM
- CC50 (SW-620; [1]): > 100 µM
- GI50 (SNB-19): 15.6 µM
- TGI (SNB-19): > 100 µM
- CC50 (SNB-19; [1]): > 100 µM
- GI50 (LOX IMVI): 9.2 µM
- TGI (LOX IMVI): > 100 µM
- CC50 (LOX IMVI; [1]): > 100 µM
- GI50 (Malme-3M): 8.79 µM
- TGI (Malme-3M): > 100 µM
- CC50 (Malme-3M; [1]): > 100 µM
- GI50 (M14): 7.7 µM
- TGI (M14): > 100 µM
- CC50 (M14; [1]): > 100 µM
- GI50 (MDA-MB-435): 6.08 µM
- TGI (MDA-MB-435): > 100 µM
- CC50 (MDA-MB-435; [1]): > 100 µM
- GI50 (SK-MEL-28): 35.6 µM
- TGI (SK-MEL-28): > 100 µM
- CC50 (SK-MEL-28; [1]): > 100 µM
